Bioassay records: PubChem, several laboratories
An excerpt weighted towards active compounds, which were near 2.2% of everything screened.
PglD inh: C. jejuni PglD acetyltransferase inhibitors, primary screen, biochemical, DTNB colorimetric, single point | 360,000 compounds, 0.098% hits | inhibition, % at 12.5 µM | purified PglD enzyme, DTNB colorimetric CoA detection | UDP-N-acetylbacillosamine N-acetyltransferase PglD (Campylobacter jejuni) | AID 602405, 2012; in the data active means inhibition above about 16%, passing the limit was not always enough
SUMO Mot1 rescue: yeast Mot1-301 growth rescue at high temperature, primary screen, SUMOylation pathway inhibitor project, S. cerevisiae, ATP luminescence, 38.5C. S. cerevisiae Mot1-301 growth rescue; percent above DMSO median, 100 means doubled. growth rescue, % at 18.8 µM. 320,000 compounds, 1% hits;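 active means every valid replicate shows activation above 250% relative to neutral control wells; inactive means the rest, any valid replicate at or below 250%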
rRNA inh HTS: reduced GFP signal of wild-type E. coli, primary screen, bacterial rRNA inhibitor project, GFP/RFP fluorescence, OD600, single point | E. coli WT GFP vs humanized-ribosome RFP mutants, 24 h; hits give low values; DMSO median 0, no signal -100 | GFP signal change (wild-type ribosome), % (test concentration not listed) | 350,000 compounds, 1.6% hits;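 active means significant combined selectivity score with lowered wild-type GFP, culture density cut under 30%, mutant RFP and density less affected; inactive means any of these conditions unmet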
Yeast superoxide: reduction of superoxide in aged yeast, primary screen, HTS; S. cerevisiae aged cells, superoxide DHE fluorescence; hits give low values; superoxide response (% of plate mean), % at 10 µM; 330,000 compounds, 0.18% hits;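 active means superoxide response under a set limit, about three screen SD below normal, cut at about 65% in these data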;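 further: yeast aged for seven days with compound at 30 °C before DHE staining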
Cneo AK release: Cryptococcus neoformans cell lysis inducers, primary screen, AK release luminescence, single concentration. AID 651654, 2012. 360,000 compounds, 0.2% hits. lysis activity, % at 15 µM. C. neoformans lysis, adenylate kinase release luminescence, 4 h; normalised: neutral wells 0, clomiphene wells 100;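 active means mean lysis activity across replicates of at least 80%, whatever share of replicates individually reach that level; inactive means mean lysis activity below 80%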
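Material: C. neoformans cells; Schedule: 4 h static compound exposure, 37 °C, read 1 h post-reagent; Measured by: adenylate kinase release luminescence; Read-out: signal increase indicating cell lysis; Controls: Clomiphene as positive lysis control.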
CR mimetic CP: superoxide lowering in aged yeast cells, confirmation, cherry picked compounds | shares compounds with Yeast superoxide | AID 434994, 2010 | 850 compounds, 1% hits | superoxide response (% of plate), % at 10 µM | S. cerevisiae aging, superoxide DHE fluorescence; hits give low values;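 active means superoxide signal below 65% of the plate average of sample wells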;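 further: cells aged with compound for 7 days at 30 degrees C before staining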
DHE counter: DHE quenching or ROS scavenging interference in aged yeast, artefact control for yeast caloric restriction mimetic project, S. cerevisiae BY4741, flow cytometry | AID 435000, 2010 | DHE fluorescence; hits give low values | 850 tested, under 10 active | fluorescence response, % at 10 µM | shares compounds with Yeast superoxide;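 active means fluorescence response below 15%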;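 further: lower means stronger quenching of DHE signal or ROS scavenging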
Hits are given with their value; n = inactive; x = not tested or not shown.

SMILES	PglD inh	SUMO Mot1 rescue	rRNA inh HTS	Yeast superoxide	Cneo AK release	CR mimetic CP	DHE counter
COc1cccc(-c2nnc(SCC(=O)Nc3ccc(OC)c(OC)c3)n2N)c1	n	n	x	n	n	n	n
COc1ccc(CN(C)C[C@H]2OCCCC[C@@H](C)Oc3ccc(NS(=O)(=O)c4ccc(Cl)cc4)cc3C(=O)N([C@H](C)CO)C[C@H]2C)cc1	n	x	n	x	n	x	x
CCC(=O)N1C[C@H](O)COC[C@@H]2O[C@H](CC(=O)NCc3ccccc3Cl)CC[C@H]21	n	x	n	x	n	x	x
CCOC(=O)N1CCN(c2nc(-c3cccs3)nc3ccccc23)CC1	n	n	n	n	n	x	x
C[C@@H]1CN([C@@H](C)CO)C(=O)c2cc(-c3ccccc3)cnc2O[C@@H]1CN(C)C(=O)Nc1ccccc1	n	x	n	x	n	x	x
O=C(CCn1c(=O)oc2ccccc21)N(Cc1ccccc1)c1ccccc1	n	n	n	n	n	x	x
COc1cc(NC(=O)CN2CCN(c3ccccn3)CC2)cc(OC)c1OC	n	n	n	n	n	n	n
Cc1ccccc1Cn1cc(NC(=O)c2noc3c2CC(C(C)(C)C)CC3)cn1 (stereo not given)	n	n	n	65.3	n	n	n
COc1ccc(NC(=O)Nc2ccc3c(c2)CC(=O)N([C@H](C)CO)C[C@H](C)[C@@H](CN(C)Cc2ccc(Cl)c(Cl)c2)O3)cc1	n	x	n	x	n	x	x
CCC(C)(C)c1ccc(OCCCC[n+]2ccc(C)cc2)c(C(C)(C)CC)c1	x	n	x	61.2	x	n	n
Cc1cc(NC(=O)C(C)SCC(=O)O)no1 (stereo not given)	x	n	n	n	x	x	x
CC(C)Cn1cc(C(=O)NCc2cccs2)c2c3ccccc3n(C)c2c1=O	n	n	x	62	n	n	n
CCCCNc1ncnc2c1cnn2-c1ccccc1	n	n	x	n	n	n	n
O=C(Cc1ccc(-n2c(=S)[nH]c3ccccc3c2=O)cc1)N1CCN(c2ccccc2)CC1	n	n	x	65	n	n	n
CN(Cc1ccccc1)C(=O)CCC1CCN(S(C)(=O)=O)CC1	n	n	n	65	n	n	n
COc1ccc(S(=O)(=O)Nc2ccc3c(c2)CC(=O)N([C@@H](C)CO)C[C@H](C)[C@H](CN(C)S(=O)(=O)c2cccs2)O3)cc1	n	x	n	x	n	x	x
CCN1C2=C(C(=O)CCC2)C(c2ccc(O)c(Br)c2)C2=C1CCCC2=O	n	n	x	n	n	x	x
COC(=O)[C@@H]1N[C@@H]2c3ccc(C4=CCCCC4)c(=O)n3C[C@@H]2[C@H]1CO	n	x	n	x	n	x	x
Cc1c(Cl)c([N+](=O)[O-])nn1Cc1ccc(C(=O)Nc2ccc(Cl)cn2)o1	n	n	x	n	n	x	x
NC(=O)CN1CCOCCOCCN(CC(N)=O)CCOCCOCC1	n	n	x	n	n	x	x
CC(=O)OC1(C(C)=O)CCC2C3CC4OC45CC(O)CCC5(C)C3CCC21C (stereo not given)	n	x	n	x	n	n	n
C[C@@H]1CN([C@H](C)CO)C(=O)c2cccc(NC(=O)c3ccc(-c4nccs4)cc3)c2O[C@@H]1CN(C)Cc1ccc(C(=O)O)cc1	n	x	n	x	n	x	x
CCC(=O)N1[C@H](CO)[C@H](c2ccc(C#CC3(O)CCCC3)cc2)[C@@H]1CNC(C)=O	x	x	n	x	x	x	x
Cc1ccc(S(=O)(=O)N2CCN=C2SCc2ccccc2)cc1	x	n	n	63	x	n	n
C[C@H](CO)N1C[C@H](C)[C@@H](CN(C)C(=O)Cc2ccccc2)Oc2ncc(C#CCN(C)C)cc2C1=O	n	x	n	x	n	x	x
SMILES	PglD inh	SUMO Mot1 rescue	rRNA inh HTS	Yeast superoxide	Cneo AK release	CR mimetic CP	DHE counter
COc1ccc(OC)c(S(=O)(=O)N2CCC3(CC2)CC(=O)c2ccccc2O3)c1	n	n	n	n	n	x	x
C=CCNC(=O)C1CC(=O)N(c2ccc(OCC(=O)Nc3ccc(CC)cc3)cc2)C1 (stereo not given)	n	n	n	58	n	n	n
COC(=O)C[C@H]1C[C@@H]2c3cc(NC(=O)c4cccnc4)ccc3O[C@@H]2[C@H](CO)O1	n	x	n	x	n	x	x
COc1c(O)c(=O)n2c3ccccc3c3ccnc1c32	n	n	x	62	n	n	n
O=C(O)CSCC(=O)NCc1c(Cl)cccc1Oc1ccccc1	n	n	x	n	n	x	x
O=C(CN1CCN(c2ccccn2)CC1)Nc1cccc(Br)c1	n	n	n	n	n	n	n
CCCc1ccc(OCc2ccc(C(=O)N3CCCC3)o2)cc1	n	n	n	n	n	x	x
COc1ccccc1NC(=O)CN1CCN(c2ccccn2)CC1	x	n	n	n	x	n	n
O=C(Oc1cccnc1)c1ccco1	n	x	x	n	n	x	x
COc1ccc(S(=O)(=O)N2CCC3(CC2)CC(=O)c2ccccc2O3)cc1C	n	n	n	65	n	n	n
COC(=O)c1ccccc1NC(=O)CN1CCN(c2ccccn2)CC1	x	n	n	n	x	n	n
CCc1nc(NC(C)(C)C)c2cnn(-c3ccccc3)c2n1	n	n	n	n	n	n	n
O=C(C[C@@H]1C[C@H]2c3cc(NC(=O)C4CCC4)ccc3O[C@H]2[C@H](CO)O1)NCc1cccc(F)c1	n	x	n	x	n	x	x
Cc1cc(C(=O)COc2cccnc2[N+](=O)[O-])c(C)n1-c1ccccc1	x	n	n	58	x	n	n
CN(c1ccccc1)S(=O)(=O)c1ccc(NC(=O)c2nc(S(C)(=O)=O)ncc2Cl)cc1	n	n	n	62	n	n	n
CC1(C)CC(=O)C(CC2C(=O)CC(C)(C)CC2=O)C(=O)C1	x	n	x	n	x	x	x
CN(Cc1ccccc1)c1nc(-c2ccc([N+](=O)[O-])cc2)nc2ccccc12	n	n	x	n	n	x	x
O=C(Nc1cccc(Cl)c1)N[C@@H]1CC[C@@H](CCNC(=O)C2CCCC2)O[C@@H]1CO	n	x	n	x	n	x	x
O=C(CN1CCN(c2ccc([N+](=O)[O-])cc2)CC1)Nc1ccccn1	x	n	x	60	x	n	n
CC(C)C#Cc1ccc([C@@H]2[C@@H](CO)N3C(=O)CN(C(=O)NC4CCCCC4)C[C@H]23)cc1	x	x	n	x	x	x	x
Cc1cccc(C)c1OCC(=O)NCc1ccccc1	n	n	n	46	n	n	n
c1csc(-c2nc3nc4ccccc4nc3n2Cc2ccc3c(c2)OCO3)c1	n	n	x	n	n	x	x
CC(C)NC(=O)NC[C@@H]1[C@H](c2ccccc2)[C@H](CO)N1C(=O)c1ccccc1	n	x	n	x	n	x	x
